Substrate in data set [1]: NCCc1ccc(O)cc1
The experiment in a line: Activity of human recombinant MAO-B expressed in baculovirus infected BTI-TN-5B1-4 insect cells assessed as hydrogen peroxide production after 15 mins by fluorimetric method. An outline of the steps: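 Microsomal hMAO-B (specific activity 22 nmol p-tyramine/min/mg protein), adjusted to oxidize 165 pmol p-tyramine/min in controls. It was preincubated 15 min at 37 °C with drug in 0.05 M sodium phosphate pH 7.4, then started with 1 mM p-tyramine (final). Resorufin fluorescence (ex 545/em 590) from Amplex Red/peroxidase was read over 15 min at 37 °C, in the dark. Controls used DMSO vehicle.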

Substrate in data set [2]: NCCc1ccc(O)cc1
The experiment in a line: Activity of human recombinant MAO-A expressed in baculovirus infected BTI-TN-5B1-4 insect cells assessed as hydrogen peroxide production after 15 mins by fluorimetric method. An outline of the steps: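 Microsomal hMAO-A (specific activity 150 nmol p-tyramine/min/mg protein), dosed to oxidize 165 pmol p-tyramine/min in controls. It was preincubated 15 min at 37 °C in 0.05 M sodium phosphate pH 7.4 with test drug, then started with 1 mM p-tyramine (final). H2O2 was read as Amplex Red/peroxidase resorufin fluorescence (ex 545/em 590) over 15 min at 37 °C, in the dark.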

The values that follow come from ChEMBL document CHEMBL1932930, “Synthesis and biological assessment of novel 2-thiazolylhydrazones and computational analysis of their recognition by monoamine oxidase B” (Eur J Med Chem, 2012).

B1: Amine oxidase [flavin-containing] B (Homo sapiens) (protein)
chain: MSNKCDVVVVGGGISGMAAAKLLHDSGLNVVVLEARDRVGGRTYTLRNQKVKYVDLGGSYVGPTQNRILRLAKELGLETYKVNEVERLIHHVKGKSYPFRGPFPPVWNPITYLDHNNFWRTMDDMGREIPSDAPWKAPLAEEWDNMTMKELLDKLCWTESAKQLATLFVNLCVTAETHEVSALWFLWYVKQCGGTTRIISTTNGGQERKFVGGSGQVSERIMDLLGDRVKLERPVIYIDQTRENVLVETLNHEMYEAKYVISAIPPTLGMKIHFNPPLPMMRNQMITRVPLGSVIKCIVYYKEPFWRKKDYCGTMIIDGEEAPVAYTLDDTKPEGNYAAIMGFILAHKARKLARLTKEERLKKLCELYAKVLGSLEALEPVHYEEKNWCEEQYSGGCYTTYFPPGILTQYGRVLRQPVDRIYFAGTETATHWSGYMEGAVEAGERAAREILHAMGKIPEDEIWQSEPESVDVPAQPITTTFLERHLPSVPGLLRLIGLTTIFSATALGFLAHKRGLLVRV
On to B1, for which, in data set [1], the Km stood at 105 µM and the Vmax came to 0.0289 µmol/min/mg.

B2: Amine oxidase [flavin-containing] A (Homo sapiens) (protein)
chain: MENQEKASIAGHMFDVVVIGGGISGLSAAKLLTEYGVSVLVLEARDRVGGRTYTIRNEHVDYVDVGGAYVGPTQNRILRLSKELGIETYKVNVSERLVQYVKGKTYPFRGAFPPVWNPIAYLDYNNLWRTIDNMGKEIPTDAPWEAQHADKWDKMTMKELIDKICWTKTARRFAYLFVNINVTSEPHEVSALWFLWYVKQCGGTTRIFSVTNGGQERKFVGGSGQVSERIMDLLGDQVKLNHPVTHVDQSSDNIIIETLNHEHYECKYVINAIPPTLTAKIHFRPELPAERNQLIQRLPMGAVIKCMMYYKEAFWKKKDYCGCMIIEDEDAPISITLDDTKPDGSLPAIMGFILARKADRLAKLHKEIRKKKICELYAKVLGSQEALHPVHYEEKNWCEEQYSGGCYTAYFPPGIMTQYGRVIRQPVGRIFFAGTETATKWSGYMEGAVEAGERAAREVLNGLGKVTEKDIWVQEPESKDVPAVEITHTFWERNLPSVSGLLKIIGFSTSVTALGFVLYKYKLLPRS
With B2, in data set [2], the Km worked out at 514 µM and the Vmax was found to be 0.301 µmol/min/mg.
